Measurements: ChEMBL document CHEMBL1250446, “Novel targets for Huntington's disease in an mTOR-independent autophagy pathway” (Nat Chem Biol, 2008)
Active and inactive are the calls of the source. The rule behind the calls is not given here.

Experiments:
[1] = test system: COS-7; experiment: Induction of autophagy in african green monkey COS7 cells expressing EGFP-HDQ74/m-calpain assessed as decrease in EGFP-HDQ74 aggregation at 500 uM after 48 hrs; assay type: functional, cell-based; conditions: Chlorocebus aethiops
[2] = test system: COS-7; experiment: Inhibition of Gsalpha in african green monkey COS7 cells expressing EGFP-HDQ74/m-calpain assessed as increase in LC3-2 level by autophagy induction assay; assay type: functional, cell-based; conditions: Chlorocebus aethiops
[3] = test system: HeLa; experiment: Induction of autophagy in human HeLa cells expressing EGFP-LC3 assessed as increase in LC3-2 level at 400 nM in presence of erythro-9-(3-(2-hydroxynonyl)adenine; assay type: functional, cell-based
[4] = test system: SK-N-MC; experiment: Cytotoxicity against human SK-N-MC cells expressing EGFP-HDQ74 at 1 uM after 48 hrs; assay type: cell-based
[5] = test system: SK-N-SH (Homo sapiens); experiment: Induction of autophagy in human SK-N-SH cells expressing EGFP-HDQ74 assessed as reduction in EGFP-HDQ74 aggregation at 1 uM after 48 hrs by densitometric analysis
[6] = test system: HeLa; experiment: Induction of autophagy in human HeLa cells expressing EGFP-LC3 assessed as increase in LC3-2 level at 400 nM; assay type: functional, cell-based
[7] = organism: Mus musculus; experiment: Induction of autophagy in Atg deficient mouse […] expressing EGFP-HDQ74 at 1 uM after 48 hrs; assay type: functional
[8] = organism: Danio rerio; experiment: Protection of neurodegeneration in zebrafish Huntington's disease model expressing EGFP-tagged huntingtin exon with EGFP-HDQ71 in rod photoreceptor assessed as decrease in […] aggregation at 3 uM; assay type: functional, organism-based
Outline: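 Transgenic zebrafish larvae raised in PTU to 3 d.p.f., then dark-reared 3–9 d.p.f. with drug in E3 medium (pH 7.2), refreshed daily. Fixed fish were cryosectioned at 12 μm and aggregates counted over 96 μm of the central eye. Means from 10 fish per group; ANOVA with Dunnett's test.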

[9] = organism: Danio rerio; experiment: Protection of neurodegeneration in zebrafish Huntington's disease model expressing EGFP-tagged huntingtin exon with EGFP-HDQ71 in rod photoreceptor assessed as induction of rhodopsin expression at 3 uM; assay type: functional, organism-based
Outline: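 Zebrafish larvae dark-reared 3–9 d.p.f. with drug in E3, refreshed daily, then lysed in RIPA/DTT. Western blot with anti-rhodopsin (Zpr3, 1:1000), anti-Zpr1 and anti-EGFP antibodies; ECL detection.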

[10] = test system: SK-N-SH; experiment: Induction of autophagy in human SK-N-SH cells expressing EGFP-HDQ74/m-calpain assessed as inhibition of EGFP-HDQ74 aggregation at 1 uM after 48 hrs; assay type: functional, cell-based
[11] = organism: Danio rerio; experiment: Protection of neurodegeneration in zebrafish Huntington's disease model expressing EGFP-tagged huntingtin exon with EGFP-HDQ71 in rod photoreceptor assessed as loss of rhodopsin expression at 3 uM
[12] = organism: Danio rerio; experiment: Protection of neurodegeneration in zebrafish Huntington's disease model expressing EGFP-tagged huntingtin exon with EGFP-HDQ71 in rod photoreceptor assessed as decrease in […] aggregation at 3 uM
[13] = test system: SK-N-MC; experiment: Induction of autophagy in Atg positive human SK-N-MC cells expressing EGFP-HDQ74 at 1 uM after 48 hrs; assay type: functional, cell-based
[14] = test system: PC-12; experiment: Induction of autophagy in rat stable inducible PC12 cells expressing A53T alpha-synuclein assessed as A53T alpha-synuclein clearance at 500 uM after 24 hrs by densitometric analysis; assay type: functional, cell-based
Outline: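 Inducible PC12 A53T α-synuclein (HA) cells induced with 1 μg/ml doxycycline for 48 h. Doxycycline then removed for 24 h with compound or DMSO. Remaining protein measured by anti-HA immunoblot, densitometry relative to actin.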

[15] = test system: SK-N-SH; experiment: Induction of autophagy in human SK-N-SH cells expressing EGFP-HDQ74 assessed as reduction in EGFP-HDQ74 aggregation at 500 uM after 48 hrs by densitometric analysis; assay type: functional, cell-based

`O=C(Nc1cc(C(=O)Nc2ccc(S(=O)(=O)O)cc2S(=O)(=O)O)cc(C(=O)Nc2ccc(S(=O)(=O)O)cc2S(=O)(=O)O)c1)Nc1cc(C(=O)Nc2ccc(S(=O)(=O)O)cc2S(=O)(=O)O)cc(C(=O)Nc2ccc(S(=O)(=O)O)cc2S(=O)(=O)O)c1` was tested, and the Activity [1] was “Active” and the Activity [2] was “Active”.

For `CCCCCC[C@@H]([C@@H](C)O)n1cnc2c(N)ncnc21` (relative stereo), the Activity [3] was “inactive”.

With `CCCCc1oc2ccccc2c1C(=O)c1cc(I)c(OCCN(CC)CC)c(I)c1` [AMIODARONE] the Activity [4] was “Non-toxic” and the Activity [5] was “Active”.

`CCOC(=O)C1=C(C)NC(C)=C(C(=O)OC)C1c1cccc([N+](=O)[O-])c1` (stereo not given) [NITRENDIPINE] was tested, and the Activity [4] was “Non-toxic” and the Activity [5] was “Active”.

With `CO/C1=C\C(C)=C\[C@@H](C)[C@@H](O)[C@@H](C)C/C(C)=C/C=C/[C@H](OC)[C@@H]([C@@H](C)[C@@H](O)[C@H](C)[C@@]2(O)C[C@@H](O)[C@H](C)[C@@H](C(C)C)O2)OC1=O` the Activity [6] was “Active”.

For `Clc1cccc(Cl)c1NC1=NCCN1`, the Activity [7] was “inactive”, the Activity [8] was “Active” and the Activity [9] was “Active”. For the same molecule, the Activity [10] was “inactive”, the Activity [11] was “inactive” and the Activity [12] was “Active”. The Activity [13] was “Active” and the Activity [5] was “Active”.

`COCCOC(=O)C1=C(C)NC(C)=C(C(=O)OC(C)C)C1c1cccc([N+](=O)[O-])c1` (stereo not given) [NIMODIPINE] was tested, and the Activity [4] was “Non-toxic” and the Activity [5] was “Active”.

In the case of `CCCC(=O)Nc1ncnc2c1ncn2[C@@H]1O[C@@H]2COP(=O)(O)O[C@H]2[C@H]1OC(=O)CCC`, the Activity [14] was “inactive” and the Activity [15] was “inactive”.
